The list is not random: actives were taken first. Their share in the collection is about 2.4%.
DNMT1 inh – human DNMT1 methyltransferase inhibitors, primary screen, biochemical, molecular beacon, fluorescence, HinP1I cleavage, uHTS; DNA (cytosine-5)-methyltransferase 1 (Homo sapiens), P26358; inhibition (reported as % activation of signal), % at 10 µM; 0.83% of 360,000 active; in the data active = inhibition above about 50%
LMPTP inh – LMPTP phosphatase inhibitors, primary screen, biochemical, fluorescence intensity, uHTS; inhibition, % at 20 µM; recombinant LMPTP-A, OMFP fluorogenic substrate; 0.22% of 360,000 active; Low molecular weight phosphotyrosine protein phosphatase (Homo sapiens), P24666;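 active = compounds that cut the enzyme signal by at least half of the control window in the single-dose screen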;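 also: plate controls were DMSO wells with enzyme plus substrate for no effect and substrate without enzyme for full effect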
Target sequence (P24666 whole entry, looked up): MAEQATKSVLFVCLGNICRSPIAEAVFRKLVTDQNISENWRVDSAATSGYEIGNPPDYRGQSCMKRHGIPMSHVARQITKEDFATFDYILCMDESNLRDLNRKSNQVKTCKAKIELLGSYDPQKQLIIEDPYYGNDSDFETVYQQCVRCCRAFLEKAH
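Test system – LMPTP-A phosphatase enzyme · Quantity – 0.625 nM LMPTP-A final · Reagent – OMFP substrate, 400 µM final · Dosing – one test concentration per compound, 20 µM, with 3% DMSO overall · Timing – 50 min enzyme reaction at room temperature, protected from light · Detection – fluorescence intensity · Controls – substrate-only low control, DMSO enzyme-plus-substrate high control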
SUMO1 PPI mod – modulators of SUMO1 protein-protein interactions, primary screen, biochemical, uHTS. Small ubiquitin-related modifier 1 (Homo sapiens), P63165. SUMO1 binding to a labelled peptide, TR-FRET, 1 h. inhibition, % at 20 µM. 0.33% of 360,000 active. AID 602429, 2012; in the data active = inhibition above about 37%
Target sequence (P63165 whole entry, looked up): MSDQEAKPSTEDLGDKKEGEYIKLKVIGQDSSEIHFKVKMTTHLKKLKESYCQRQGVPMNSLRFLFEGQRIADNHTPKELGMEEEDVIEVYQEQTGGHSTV
NadD block – inhibitors of S. aureus NadD, primary screen, biochemical, colorimetric, uHTS | inhibition, % at 20 µM | 0.78% of 360,000 active | purified NadD enzyme, colorimetric absorbance read-out | Nicotinate-nucleotide adenylyltransferase NadD (Staphylococcus aureus N315) | AID 602399, 2012; in the data active = inhibition above about 26%
STEP block – STEP phosphatase inhibitors, primary screen, biochemical, fluorescence intensity, uHTS. Tyrosine-protein phosphatase non-receptor type 5 (Homo sapiens), P54829. recombinant STEP, OMFP fluorogenic substrate. inhibition, % at 20 µM. 0.25% of 360,000 active. AID 588621, 2011;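 active = inhibition at 20 µM, scaled per plate between control wells, above about 37%, limit read from the data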;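 also: 0% = DMSO with enzyme and substrate and 100% = substrate only without enzyme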
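Material: STEP (striatal-enriched tyrosine phosphatase) enzyme, cell-free; Compound dosing: 20 µM single dose in 1% DMSO; Technique: fluorescence read at 480 nm ex / 540 nm em; Times: reaction 20 min, ambient temperature; Medium: 50 mM Bis-Tris pH 6.0 with 2.5 mM DTT and 0.005% Tween 20; Also added: OMFP at 25 µM.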
Scp-1 inhibitor – Scp-1 phosphatase inhibitors, primary screen, biochemical, colorimetric, uHTS | Recombinant Scp1, phosphopeptide, malachite green phosphate absorbance | AID 493091, 2011 | 0.88% of 340,000 active | inhibition, % at 20 µM;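 active = inhibition above about 50% at 20 µM, limit read from the data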;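 also: plate controls were DMSO wells with enzyme for no effect and wells lacking enzyme for full effect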
Target sequence (Q9GZU7 76-261 limits assumed): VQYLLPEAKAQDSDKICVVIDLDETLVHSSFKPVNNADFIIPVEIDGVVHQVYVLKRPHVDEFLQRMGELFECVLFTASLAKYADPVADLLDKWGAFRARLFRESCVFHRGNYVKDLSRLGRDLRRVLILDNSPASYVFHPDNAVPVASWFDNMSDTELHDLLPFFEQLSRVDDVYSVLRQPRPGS
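Test system – truncated SCP-1 phosphatase (76-261aa) · Reagent – Phosphorylated 17-residue peptide substrate · Incubation – 45 min room-temperature reaction, 5 min colour, 30 min stabiliser · Detection – colorimetric phosphate reagent with accelerator and stabiliser, absorbance at 630 nm · Measure – % inhibition at 20 µM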
Scp1 confirm – Scp-1 phosphatase inhibitors, retest, confirmation, biochemical, colorimetric, single concentration. inhibition, % at 20 µM. 61% of 2,500 active. shares compounds with Scp-1 inhibitor. recombinant SCP-1 catalytic domain, phosphate release, malachite green absorbance;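 also: plate controls were DMSO with enzyme for no effect and buffer wells lacking enzyme for full effect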
Scp-1 MG ctr – colorimetric readout interference by compounds, confirmation, artefact control for Scp-1 inhibitor project, biochemical, single concentration | 2,500 tested, under 10 active | apparent inhibition (interference), % at 20 µM | Colorimetric interference counterscreen, malachite green absorbance 630 nm | shares compounds with Scp-1 inhibitor;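 also: compounds added after enzyme reaction finished so only phosphate colour detection is probed; plate controls were DMSO wells with completed Scp-1 reaction for no effect and substrate wells lacking enzyme for full effect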
Scp-1 Tm shift – Scp-1 binding by thermal shift, confirmation, orthogonal assay for Scp-1 inhibitor project, biophysical, differential scanning fluorimetry | Recombinant SCP1, Sypro Orange thermal shift Tm | thermal shift relative to vanadate control, % at 40 µM | shares compounds with Scp-1 inhibitor | 25% of 1,500 active | AID 540329, 2011;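 active = substances whose mean melting-temperature shift, as a percentage of the reference inhibitor's shift, reaches about 5.3%, limit read from the data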;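 also: 0% = Tm of DMSO wells and 100% = Tm with sodium orthovanadate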
Starred values were filed as active, the others as inactive.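 The calls were made as follows, unless noted: active = inhibition of at least 30% at 20 µM; inactive = the rest.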

CN(CC(=O)Nc1ccccc1C(F)(F)F)C(=O)COc1cccnc1[N+](=O)[O-] was read as DNMT1 inh -1, LMPTP inh 0, SUMO1 PPI mod -4, NadD block -2, STEP block 0 and Scp-1 inhibitor -9.
For COc1ccc2[nH]cc(C(O)CN3CCC(C(N)=O)CC3)c2c1 (stereo not given) the results were DNMT1 inh -3, LMPTP inh 1, SUMO1 PPI mod -2, NadD block 4, STEP block 0, Scp-1 inhibitor 71*, Scp1 confirm 2 and Scp-1 MG ctr -1.
`COc1cc(CC(=O)N2CCN(C(=O)C3CCCO3)CC2)cc(OC)c1OC` (stereo not given) gave DNMT1 inh 0, LMPTP inh -1, SUMO1 PPI mod 4, NadD block 0, STEP block 0 and Scp-1 inhibitor -16.
Screening CCOc1ccc(NC(=S)NS(=O)(=O)c2cc(Br)ccc2OCC)cc1 returned DNMT1 inh -3, LMPTP inh 3, SUMO1 PPI mod 5, NadD block -1, STEP block 35 and Scp-1 inhibitor -18.
For COc1ccccc1-n1cnc2c(c1=O)c1nc3ccccc3nc1n2-c1ccc(C)c(C)c1 the results were DNMT1 inh 24, LMPTP inh 7, SUMO1 PPI mod 1, NadD block 2, STEP block 17, Scp-1 inhibitor 96*, Scp1 confirm 67*, Scp-1 MG ctr -6 and Scp-1 Tm shift -8.
`Cc1c(NC(=O)C(C)C)cccc1-c1nc2ncccc2o1` gave DNMT1 inh 1, LMPTP inh -1, SUMO1 PPI mod -1, NadD block -3, STEP block -3 and Scp-1 inhibitor 0.
`COc1ccc(Nc2nnc(-c3ccncc3)s2)cc1Cl` gave DNMT1 inh 69*, LMPTP inh 64*, SUMO1 PPI mod 93*, NadD block 5, STEP block 61*, Scp-1 inhibitor 94*, Scp1 confirm 68*, Scp-1 MG ctr -13 and Scp-1 Tm shift -6.
Screening CCCCn1nc2cc(C(=O)NC3CCCc4ccccc43)ccc2c1OCC (stereo not given) returned DNMT1 inh 0, LMPTP inh 0, SUMO1 PPI mod 1, NadD block -1, STEP block -2 and Scp-1 inhibitor -8.
For C[n+]1ccccc1/C=C/c1ccc(C#N)cc1 the results were DNMT1 inh -2, LMPTP inh -4, SUMO1 PPI mod -8, NadD block 16, STEP block -2, Scp-1 inhibitor 99*, Scp1 confirm 89*, Scp-1 MG ctr -11 and Scp-1 Tm shift -1.
For COc1cccc(N2CCN(C(=O)c3ccc(CSc4nc5ccncc5[nH]4)cc3)CC2)c1 the results were DNMT1 inh -1, LMPTP inh 52*, SUMO1 PPI mod -6, NadD block 5, STEP block -1 and Scp-1 inhibitor -12.
Screening O=Cc1ccc(-c2cccs2)s1 returned DNMT1 inh 0, LMPTP inh 0, SUMO1 PPI mod -25, NadD block -3, STEP block -3 and Scp-1 inhibitor 10.
For COc1cc2ccccc2cc1C(=O)NC(=S)Nc1ccc(C(=O)O)cc1 the results were DNMT1 inh 3, LMPTP inh 39, SUMO1 PPI mod 7, NadD block 15, STEP block 10, Scp-1 inhibitor 61*, Scp1 confirm 52*, Scp-1 MG ctr -14 and Scp-1 Tm shift -14.
For COc1cccc(-c2nn3c(-c4ccco4)nnc3s2)c1 the results were DNMT1 inh 6, LMPTP inh 0, SUMO1 PPI mod 15, NadD block 4, STEP block 2 and Scp-1 inhibitor 0.
`CCOc1ccc(OCC)c(S(=O)(=O)NCCOC23CC4CC(CC(C4)C2)C3)c1` gave DNMT1 inh 0, LMPTP inh 3, SUMO1 PPI mod -4, NadD block -8, STEP block 2 and Scp-1 inhibitor -18.
Screening O=C(CNS(=O)(=O)c1ccc(F)cc1)N1CCCC1 returned DNMT1 inh -5, LMPTP inh 0, SUMO1 PPI mod 2, NadD block -7, STEP block -2 and Scp-1 inhibitor -3.
Cc1ccc(OCC(=O)N/N=C/C=C/c2ccco2)cc1 was read as DNMT1 inh 26, LMPTP inh 3, SUMO1 PPI mod 0, NadD block 16, STEP block -1, Scp-1 inhibitor 73*, Scp1 confirm 59*, Scp-1 MG ctr -10 and Scp-1 Tm shift 7.5*.
Screening Cc1cc(=O)oc2cc(NC(=S)NNC(=O)c3c(Cl)cnn3C)ccc12 returned DNMT1 inh -7, LMPTP inh 3, SUMO1 PPI mod 17, NadD block 1, STEP block 13, Scp-1 inhibitor 70*, Scp1 confirm 67*, Scp-1 MG ctr -7 and Scp-1 Tm shift -1.
For COc1ccc(NC(=O)Cc2coc3cc(C)c(C(C)C)cc23)cc1S(=O)(=O)N1CCOCC1 the results were DNMT1 inh -20, LMPTP inh 2, SUMO1 PPI mod 0, NadD block 3, STEP block 1 and Scp-1 inhibitor -5.
Screening Cc1noc(C)c1NC(=O)N(C)C[C@H]1Oc2c(cccc2N(C)C)C(=O)N([C@H](C)CO)C[C@@H]1C returned DNMT1 inh 4, LMPTP inh -1, SUMO1 PPI mod 1, NadD block 3, STEP block -4, Scp-1 inhibitor 74*, Scp1 confirm 17 and Scp-1 MG ctr 2.

High-throughput results (PubChem BioAssay)
